Laboratory results taken from ChEMBL document CHEMBL4808192, “Synthesis and biological evaluation of novel imidazo[1,2-a]pyridine-oxadiazole hybrids as anti-proliferative agents: Study of microtubule polymerization inhibition and DNA binding” (Bioorg Med Chem, 2021).
Calls of active or inactive are those of the source. The rule behind the calls is not given here.

How the values were obtained:
DU-145 = assay: Antiproliferative activity against human DU-145 cells assessed as reduction in cell viability incubated for 48 hrs by MTT assay; type: functional, cell-based; settings: DU-145, 48 h
In short: (§1)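 Cells grown in medium with 10% FBS and 1% antibiotic-antimycotic at 37 °C, passaged at 80–90% confluence with 0.25% trypsin/1 mM EDTA. Seeded at 1000–4000 cells/well and grown overnight. Medium was then replaced and compounds added at various concentrations for 48 h. MTT (0.5 mg/mL) was added for 4 h at 37 °C, formazan dissolved in DMSO and absorbance read at 570 nm. IC50 is the 50% inhibitory concentration.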

PC-3 = assay: Antiproliferative activity against human PC-3 cells assessed as reduction in cell viability incubated for 48 hrs by MTT assay; type: functional, cell-based; settings: PC-3, 48 h; in short: as §1
A549 [1] = assay: Antiproliferative activity against human A549 cells assessed as reduction in cell viability incubated for 48 hrs by MTT assay; type: functional, cell-based; settings: A549, 48 h; in short: as §1
Sus scrofa [2] = species: Sus scrofa; assay: Inhibition of pig brain tubulin polymerization at 8 uM incubated for 1 hr by fluorescence based analysis relative to control; type: tissue-based
In short: (§2)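 Cell-free fluorescence kit assay with porcine brain tubulin (2 mg/mL) in 80 mM PIPES pH 6.9, 2.0 mM MgCl2, 0.5 mM EGTA, 1.0 mM GTP and glycerol. Compound tested at 0.5, 1, 2, 4 and 8 μM, with a DMSO vehicle and a 3 μM podophyllotoxin reference. Polymerization followed at excitation 360/emission 440 nm for 1 h at 37 °C. Inhibition taken relative to vehicle; IC50 is the concentration giving 50% inhibition of assembly.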

A549 [3] = assay: Cell cycle arrest in human A549 cells assessed as accumulation of cells at S phase at 2.8 uM measured after 48 hrs by propidium iodide staining based FACS cytometry analysis (reference value: 12.7%); type: functional
[4] = Selectivity index, ratio of IC50 for human HEK293 cells to IC50 for human PC-3 cells assessed as reduction in cell viability measured after 48 hrs by MTT assay; type: toxicity; settings: HEK293 cells versus PC-3 cells, read-out: Ratio IC50
Calf thymus DNA [5] = assay: Binding affinity to calf thymus DNA assessed as increase in viscosity at 15 uM by Ostwald viscometric analysis; settings: Bos taurus
In short: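 Ostwald viscometer in a 25 °C water bath. CT-DNA (150 μM, in 100 mM Tris-HCl pH 7.0) was measured alone, then after mixing with compound at 15 μM. EtBr and Hoechst 33342 complexes with CT-DNA served as controls.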

HEK293 [6] = assay: Cell cycle arrest in human HEK293 cells assessed as accumulation of cells at sub-G1 phase at 2.8 uM measured after 48 hrs by propidium iodide staining based FACS cytometry analysis (reference value: 1%); settings: hek293, 48 h
HEK293 [7] = assay: Cell cycle arrest in human HEK293 cells assessed as accumulation of cells at G0/G1 phase at 2.8 uM measured after 48 hrs by propidium iodide staining based FACS cytometry analysis (reference value: 64.1%); settings: hek293, 48 h
Sus scrofa [8] = species: Sus scrofa; assay: Inhibition of pig brain tubulin polymerization at 4 uM incubated for 1 hr by fluorescence based analysis relative to control; type: tissue-based; in short: as §2
[9] = Selectivity index, ratio of IC50 for human HEK293 cells to IC50 for human A549 cells assessed as reduction in cell viability measured after 48 hrs by MTT assay; type: toxicity; settings: HEK293 cells versus A549 cells, read-out: Ratio IC50
Sus scrofa [10] = species: Sus scrofa; assay: Inhibition of pig brain tubulin polymerization at 2 uM incubated for 1 hr by fluorescence based analysis relative to control; type: tissue-based; in short: as §2
Sus scrofa [11] = species: Sus scrofa; assay: Inhibition of pig brain tubulin polymerization at 1 uM incubated for 1 hr by fluorescence based analysis relative to control; type: tissue-based; in short: as §2
[12] = Induction of apoptosis in human HEK293 cells assessed as viable cells at 2.8 uM measured after 48 hrs by Annexin V-FITC/Propidium iodide staining based flowcytometry analysis (reference value: 80.2%); type: cell-based; settings: read-out: Activity
Sus scrofa [13] = species: Sus scrofa; assay: Inhibition of pig brain tubulin polymerization at 0.5 uM incubated for 1 hr by fluorescence based analysis relative to control; type: tissue-based; in short: as §2
A549 [14] = assay: Cell cycle arrest in human A549 cells assessed as accumulation of cells at G0/G1 phase at 2.8 uM measured after 48 hrs by propidium iodide staining based FACS cytometry analysis (reference value: 73%); type: functional
A549 [15] = assay: Cell cycle arrest in human A549 cells assessed as accumulation of cells at subG1 phase at 2.8 uM measured after 48 hrs by propidium iodide staining based FACS cytometry analysis (reference value: 4.2%); type: functional
Calf thymus DNA [16] = assay: Binding affinity to calf thymus DNA assessed as emission spectra at 360 nm at 10 uM measured every 5 mins by fluorescence titration analysis; settings: Bos taurus
In short: (§3)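 Fluorescence titration at 25 °C in a 1 cm quartz cuvette. Compound held at 10 μM while CT-DNA was added about 0.5 μM per step. Excitation 250 nm, emission scanned 300–500 nm with the peak followed at 360 nm. Each spectrum is the average of three scans. Cuvettes washed with water and about 0.1 N nitric acid between runs.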

Calf thymus DNA [17] = assay: Binding affinity to calf thymus DNA assessed as decrease in negative peak intensity at compound:DNA concentration ratio of 1:1 to 1:2 by CD spectroscopy; settings: Bos taurus
In short: (§4)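 Circular dichroism of CT-DNA (10 × 10^-6 M) in 100 mM Tris-HCl pH 7.0 at 25 °C. Spectra taken from 220 to 320 nm at CT-DNA:compound molar ratios of 1:0, 1:1 and 1:2. Each spectrum is the average of three scans.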

HEK293 [18] = assay: Cytotoxicity against human HEK293 cells assessed as reduction in cell viability incubated for 48 hrs by MTT assay; type: cell-based; settings: HEK293, 48 h; in short: as §1
Sus scrofa [19] = species: Sus scrofa; assay: (§5) Inhibition of pig brain tubulin polymerization incubated for 1 hr by fluorescence based analysis; type: tissue-based; in short: as §2
[20] = as §5; type: tissue-based, Sus scrofa; in short: as §2
[21] = Selectivity index, ratio of IC50 for human HEK293 cells to IC50 for human DU-145 cells assessed as reduction in cell viability measured after 48 hrs by MTT assay
HEK293 [22] = assay: Induction of apoptosis in human HEK293 cells assessed as pre and post apoptotic cells at 2.8 uM measured after 48 hrs by Annexin V-FITC/Propidium iodide staining based flowcytometry analysis (reference value: 0.2%); type: cell-based; settings: hek293, 48 h
A549 [23] = assay: Induction of apoptosis in human A549 cells assessed as pre and post apoptotic cells at 2.8 uM measured after 48 hrs by Annexin V-FITC/Propidium iodide staining based flowcytometry analysis (reference value: 0.1%); type: functional
Calf thymus DNA [24] = assay: Binding affinity to calf thymus DNA assessed as hypochromicity at 10 uM measured every 5 mins by fluorescence titration analysis; settings: Bos taurus; in short: as §3
Calf thymus DNA [25] = assay: Binding affinity to calf thymus DNA assessed as decrease in positive peak intensity at compound:DNA concentration ratio of 1:1 to 1:2 by CD spectroscopy; settings: Bos taurus; in short: as §4
Calf thymus DNA [26] = assay: Binding affinity to calf thymus DNA measured every 5 mins by UV-Vis spectroscopic analysis; parameters: species or system Bos taurus
In short: (§6)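 UV–Vis titration at 25 °C in a 1 cm quartz cuvette. Compound at about 10 μM (1 mM stock in 1:1 DMSO:water). CT-DNA (1 mM stock in 100 mM Tris-HCl pH 7.0) added about 0.5 μM at a time until the band was unchanged over five successive additions. Spectra recorded from 200 to 400 nm.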

A549 [27] = assay: Induction of apoptosis in human A549 cells assessed as viable cells at 2.8 uM measured after 48 hrs by Annexin V-FITC/Propidium iodide staining based flowcytometry analysis (reference value: 83.1%); type: functional; settings: read-out: Activity
Tubulin (Homo sapiens) = Tubulin (Homo sapiens) (UniProt P68371+Q9H4B7+P0DPH7+P68366+Q13509+Q71U36+P04350+Q3ZCM7+P07437+P68363+Q9BQE3+Q6PEY2+Q13885+Q9BVA1+Q9BUF5); assay: Inhibition of tubulin polymerization in human A549 cells assessed as disruption of microtubule network at IC50 measured after 48 hrs by confocal microscopic analysis; type: cell-based
HEK293 [28] = assay: Cell cycle arrest in human HEK293 cells assessed as accumulation of cells at G2/M phase at 2.8 uM measured after 48 hrs by propidium iodide staining based FACS cytometry analysis (reference value: 16.1%); settings: hek293, 48 h
Calf thymus DNA [29] = assay: Binding affinity to calf thymus DNA assessed as hyperchromicity at 10 uM measured every 5 mins by UV-Vis spectroscopic analysis; settings: Bos taurus; in short: as §6
Calf thymus DNA [30] = assay: Binding affinity to calf thymus DNA assessed as absorption peak between 310 and 312 nm at 10 uM measured every 5 mins by UV-Vis spectroscopic analysis; settings: Bos taurus; in short: as §6
HEK293 [31] = assay: Cell cycle arrest in human HEK293 cells assessed as accumulation of cells at S phase at 2.8 uM measured after 48 hrs by propidium iodide staining based FACS cytometry analysis (reference value: 18.8%); settings: hek293, 48 h
A549 [32] = assay: Cell cycle arrest in human A549 cells assessed as accumulation of cells at G2/M phase at 2.8 uM measured after 48 hrs by propidium iodide staining based FACS cytometry analysis (reference value: 10.1%); type: functional

Cc1cc(Br)c2nc(-c3nnc(-c4ccc(Br)cc4)o3)cn2c1
IC50 (DU-145): 22.3 µM | IC50 (PC-3): 24.5 µM | IC50 (A549 [1]): 23.4 µM

Clc1ccc(-c2nnc(-c3cn4ccccc4n3)o2)cc1
IC50 (DU-145): 32.8 µM | IC50 (PC-3): 33.7 µM | IC50 (A549 [1]): 32.4 µM

c1ccc(-c2nnc(-c3cn4ccccc4n3)o2)cc1
IC50 (DU-145): 23.4 µM | IC50 (PC-3): 22.2 µM | IC50 (A549 [1]): 23.4 µM

COc1ccc(-c2nnc(-c3cn4ccccc4n3)o2)cc1
IC50 (DU-145): 12.9 µM | IC50 (PC-3): 13.4 µM | IC50 (A549 [1]): 11.9 µM

COc1ccc(-c2nnc(-c3cn4cccc(C)c4n3)o2)cc1
IC50 (DU-145): 10.8 µM | IC50 (PC-3): 11.8 µM | IC50 (A549 [1]): 12.8 µM

COc1cc([C@@H]2c3cc4c(cc3[C@H](O)[C@H]3COC(=O)[C@H]23)OCO4)cc(OC)c1OC [PODOFILOX]
IC50 (DU-145): 0.06 µM | IC50 (PC-3): 0.06 µM

COc1cc(-c2nnc(-c3cn4ccccc4n3)o2)cc(OC)c1OC
inhibition (Sus scrofa [2]): 81.2% | Activity (A549 [3]): 6.9% | IC50 (DU-145): 4.5 µM | selectivity ratio at 48 h [4]: 25.4 | Activity (Calf thymus DNA [5]): Active | Activity (HEK293 [6]): 2.1% | Activity (HEK293 [7]): 63.2% | inhibition (Sus scrofa [8]): 60.1% | selectivity ratio at 48 h [9]: 29 | IC50 (PC-3): 3.5 µM | inhibition (Sus scrofa [10]): 21.7% | inhibition (Sus scrofa [11]): 11.5% | viability at 48 h, 2.8 µM [12]: 18.5% | inhibition (Sus scrofa [13]): 4.6% | Activity (A549 [14]): 74.5% | Activity (A549 [15]): 1.3% | Activity (Calf thymus DNA [16]): Active | Activity (Calf thymus DNA [17]): Active | IC50 (HEK293 [18]): 89 µM | inhibition (Sus scrofa [19]): Dose-Dependent Effect | IC50 [20]: 3.45 µM | Ratio IC50 [21]: 19.7 | Activity (HEK293 [22]): 74.5% | Activity (A549 [23]): 86.5% | Activity (Calf thymus DNA [24]): Active | Activity (Calf thymus DNA [25]): Active | Kd (Calf thymus DNA [26]): 0.042 µM | viability at 2.8 µM (A549 [27]): 4.3% | inhibition (Tubulin (Homo sapiens)): Active | Activity (HEK293 [28]): 15.7% | Activity (Calf thymus DNA [29]): Active | Activity (Calf thymus DNA [30]): Active | Activity (HEK293 [31]): 18.8% | IC50 (A549 [1]): 2.8 µM | Activity (A549 [32]): 17.1%

COc1ccc(-c2nnc(-c3cn4cccc(C)c4n3)o2)cc1OC
IC50 (DU-145): 11.8 µM | IC50 (PC-3): 11.5 µM | IC50 (A549 [1]): 10.9 µM
